# Tb MetRS inh: Trypanosoma brucei MetRS inhibition | purified T. brucei MetRS, ATP depletion, Kinase-Glo luminescence | inhibition, % at 11.9 µM | 360,000 compounds, 0.4% hits | AID 624268;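 active = inhibition above a per-plate cutoff of the control wells' mean inhibition plus 3 SD, cut at about 5.5% in these data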;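 also: 0% = DMSO wells median and 100% = median of wells with control inhibitor compound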
#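 Measured by: Kinase-Glo luciferase luminescence reporting remaining unconsumed ATP. Material: purified T. brucei MetRS enzyme. Doses: 11.9 µM compound single dose, 0.9% DMSO. Medium: HEPES buffer containing pyrophosphatase, BSA, spermine, DTT. Times: 15 min preincubation, 2 h reaction, all 25 °C. Reagent: methionine, ATP and bulk E. coli tRNA.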
# PLCb3 inh: PLC-beta3 (human) inhibition, primary screen; 370,000 compounds, 0.18% hits; Q01970; Purified PLC-beta3, fluorogenic substrate, fluorescence; inhibition, % at 12.2 µM; in the data active = inhibition above about 11%;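 also: 0% = median of compound wells on plate and 100% = full blocker control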
# PLC-gamma1 inh: inhibitors of human phospholipase C gamma1; P19174; inhibition, % at 12.2 µM; purified PLC-gamma1, fluorogenic substrate, fluorescence; 370,000 compounds, 0.84% hits; in the data active = inhibition above about 9.5%
# sPLA2-III inh: Blocks human group III sPLA2 activity; Q9NZ20; inhibition, % at 12.2 µM; QFRET BODIPY PC-A2 liposome hydrolysis, fluorescence; AID 743126; 370,000 compounds, 0.56% hits;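 active = inhibition above mean plus 3 SD of compounds lying within the high and low control bounds, cut at about 19% in these data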;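 also: 0% = median of test compound wells and 100% = no enzyme DMSO wells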
# Target sequence (Q9NZ20 whole entry, looked up): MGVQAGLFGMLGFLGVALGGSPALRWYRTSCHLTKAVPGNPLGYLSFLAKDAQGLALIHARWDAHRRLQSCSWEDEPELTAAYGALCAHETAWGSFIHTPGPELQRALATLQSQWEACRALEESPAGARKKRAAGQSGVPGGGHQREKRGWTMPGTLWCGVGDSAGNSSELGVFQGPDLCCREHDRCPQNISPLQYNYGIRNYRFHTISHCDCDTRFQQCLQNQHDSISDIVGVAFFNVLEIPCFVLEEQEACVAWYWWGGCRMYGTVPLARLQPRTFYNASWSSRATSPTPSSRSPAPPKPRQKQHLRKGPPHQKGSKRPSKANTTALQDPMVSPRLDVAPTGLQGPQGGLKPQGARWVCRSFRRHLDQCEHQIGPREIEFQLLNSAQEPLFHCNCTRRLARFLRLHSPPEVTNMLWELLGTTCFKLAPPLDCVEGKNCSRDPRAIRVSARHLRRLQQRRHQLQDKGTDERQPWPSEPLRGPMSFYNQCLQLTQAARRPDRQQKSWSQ
# hGIII sPLA2 conf: human GIII-sPLA2 inhibition, confirmation; shares compounds with sPLA2-III inh; recombinant hGIII-sPLA2, BODIPY PC-A2 QFRET fluorescence; inhibition, % at 12.2 µM; 2,000 compounds, 34% hits; AID 743280;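 active = mean inhibition across triplicates above the hit cutoff set in the earlier primary screen, cut at about 19% in these data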;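 also: 0% = enzyme with DMSO and 100% = DMSO wells lacking enzyme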
# 535nm interf: 535nm fluorescence interference, HGIII-sPLA2 counter-screen; shares compounds with sPLA2-III inh; BODIPY FL product fluorescence interference, QFRET; inhibition, % at 12.2 µM; 2,000 compounds, 8.5% hits; AID 743282;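 active = average inhibition above the solvent-only control mean plus 3 SD, cut at about 6% in these data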;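 also: 0% = DMSO with substrate plus product and 100% = DMSO with substrate alone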
# BODIPY interf DR: 535nm optical interference dose response, HGIII-sPLA2 counter-screen; shares compounds with sPLA2-III inh; BODIPY FL product fluorescence interference, cell-free; IC50, µM; 240 tested, under 10 active; AID 743455;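 active = IC50 at or below 10 µM; inactive = IC50 above 10 µM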
# Numbers without * were called inactive; nt = not tested or not shown; ! = a repeat was not active. Compounds with a hit are over-represented: about 1.9% of the library has one in this group of screens.
SMILES,Tb MetRS inh,PLCb3 inh,PLC-gamma1 inh,sPLA2-III inh,hGIII sPLA2 conf,535nm interf,others
O=C(/C=C/c1cccs1)c1ccc([N+](=O)[O-])cc1,0,-4,8,21*,4,-2,
S=C(Nc1ccccc1I)OC1CCC12CCC(c1ccccc1)CC2 (stereo not given),nt,4,7,10,nt,nt,
Cc1ccccc1-c1cccc2c3c([nH]c12)[C@@H]1C[C@H]2[C@@H](CN1CC3)[C@H](C)ON2C,nt,-115,-82,9,nt,nt,
CC(=O)C1=C(C)N(Cc2ccc(F)cc2)C(=S)NC1c1cccc(F)c1 (stereo not given),nt,0,0,3,nt,nt,
C=CCn1c(COc2ccc(C)cc2)nnc1SCC(=O)Nc1cc(Cl)cc(Cl)c1,nt,2,1,0,nt,nt,
O=C(CN(C(=O)c1ccc(Cl)cc1)C1CCCCC1)Nc1ccc(Cl)c([N+](=O)[O-])c1,-1,5,2,20*,-7,-16,
CCn1c(SCc2ccccc2)nnc1C1CCN(S(=O)(=O)c2ccc(OC)cc2)CC1,0,0,1,-6,nt,nt,
CCCCCC(=O)NC1CCCCN(Cc2ccc(C)cc2)C1=O (stereo not given),nt,0,-1,-1,nt,nt,
Cc1nnc(NC(=O)c2ccncc2)s1,-1,-1,2,3,nt,nt,
OC1c2cc(Br)ccc2N=C2CCCCCN21 (stereo not given),-1,-31,-15,20*,-3,-7,
O=C1CN(C(=O)c2cc([N+](=O)[O-])ccc2Cl)C(c2ccccc2)c2cc(F)ccc2N1 (stereo not given),-1,3,1,31*,6,-7,
Cc1cc(C)[n+]2n1C(=O)C(c1ccccc1)=C2[O-],0,-3,0,21*!,5,0,
NC(N)=NS(=O)(=O)c1ccc(NC(=S)NC(=O)/C=C/c2ccc(F)cc2)cc1,-1,-7,7,22*,4,-5,
c1ccc(-c2nccnc2-c2ccccc2)cc1,0,-6,5,22*,3,-4,
CC(Sc1ccc(Cl)cc1)C(=O)NNC(=O)c1ccccc1O (stereo not given),0,-12,-4,23*,7,-3,
Cc1ccc(S(=O)(=O)N2CC3=C(c4ccccc4)CC4(C)C(=O)C(C)(C)CC4=C3C2)cc1 (stereo not given),nt,-11,-8,-14,nt,nt,
CC(C)(C)C(=O)OC12CCCN(C1)/C(=C/c1ccc(Cl)cc1)C2 (stereo not given),nt,1,-1,5,nt,nt,
COc1ccc(C2CC(=O)C(c3ccc([N+](=O)[O-])cc3)=CN2Cc2ccccc2)cc1 (stereo not given),nt,-136,-99,-1,nt,nt,
Cc1[nH][nH]c(=O)c1C=NCc1cccs1,0,1,3,1,nt,nt,
CC(C)N=c1scc(-c2cccs2)n1/N=C/c1ccc(O)c(O)c1O,-1,-22,-15,38*,54*,2,BODIPY interf DR=>122
S=c1[nH]nc(COc2ccc(Cl)cc2)n1-c1ccccc1,0,-8,-2,21*,34*,4,BODIPY interf DR=>122
CC[n+]1ccc(/C=C/c2ccc(N(C)C)cc2)c2ccccc21,-2,-4,3,24*,46*,-11,BODIPY interf DR=>122
CN(C)c1ccc(C=c2c3ccccc3n3c2c2c([n+]3C)CCCC2)cc1,-1,-23,-16,39*,49*,-24,BODIPY interf DR=>122
CCc1nc(SCC(=O)Nc2ccc(N(C)C)cc2)c2ccccc2n1,-1,-9,0,22*,23*,-1,
CC(C)(C)NC(=O)C(c1cccnc1)N(C(=O)c1cnc[nH]1)c1ccc(C(C)(C)C)cc1 (stereo not given),nt,3,5,-12,nt,nt,
SMILES,Tb MetRS inh,PLCb3 inh,PLC-gamma1 inh,sPLA2-III inh,hGIII sPLA2 conf,535nm interf,others
CCc1n[nH]c(=S)n1/N=C/c1ccc(-c2ccc(Br)cc2)o1,-1,-8,1,2,nt,nt,
O=S(=O)(c1cccc(C(F)(F)F)c1)N1CCN(C(=S)NC2CC2)CC1,0,-5,1,22*,17,-4,
COc1ccc2c(c1)OC[C@H]1[C@H]2N2C(=O)c3cc(OC)c(OC)cc3NC(=O)[C@@]2(C)[C@H]1c1ccccc1,0,-26,-18,31*,11,-10,
Cn1c(=O)c2c(ncn2CC(=O)OCC(=O)NC(c2ccccc2)c2ccccc2)n(C)c1=O,0,1,-3,21*,-1,-5,
CCNC(=S)NNC(=O)CSc1nc2ccccc2c(=O)n1-c1ccc(Cl)cc1,nt,4,3,32*,25*,4,
CCSC(=S)c1c(C)[nH]n(-c2ccccc2)c1=O,0,-7,5,19*,12,-1,
CCCCn1c(N)c(N(CCOC)C(=O)c2ccc(F)c(S(=O)(=O)N3CCOCC3)c2)c(=O)[nH]c1=O,-1,-3,2,20*,7,-5,
O=C(COC(=O)c1ccccc1Br)Nc1cc(S(=O)(=O)N2CCOCC2)ccc1N1CCCC1,1,-3,-1,-12,nt,nt,
Cc1ccc(CNC(=O)c2cc(-c3ccccc3C)nn2CC2CC(c3cccnc3)=NO2)cc1 (stereo not given),0,-8,1,-26,nt,nt,
COc1cccc(NC(=O)CN2CCN(c3ccc(F)cc3)CC2)c1,-1,-1,-1,2,nt,nt,
CCCCCCCCN1C(=O)[C@@H](CC(=O)N2CCSCC2)C[C@@]2(C(=O)OC)C1=C[C@H](C(C)(C)C)O[C@@H]2C,nt,2,-2,1,nt,nt,
CCOC(=O)c1ccc(NC(=S)Nc2cccc(N)n2)cc1,0,-9,-7,22*,22*,-5,
CCOC(=O)Cn1cc(CN2CCS(=O)(=O)N(Cc3ccc(F)cc3)C(C(=O)OC)C2)nn1 (stereo not given),nt,1,5,12,nt,nt,
O=[N+]([O-])c1ccc(NNS(=O)(=O)c2cc(Cl)ccc2Cl)nc1,0,-8,0,23*,48*,72*,
Cc1ccc(-n2c(SCC(=O)Nc3ccc(OCc4ccccc4)cc3)nnc2-c2ccco2)cc1,nt,0,0,-7,nt,nt,
Oc1ccc(CCc2ccccc2)c2cccnc12,nt,-7,-9,26*,21*,-3,
COc1ccc(C(=O)NC(=S)NNC(=O)c2ccncc2)cc1Br,0,-41,-32,29*,26*,4,
C[C@H]1[C@@H](OC(=O)NCc2cccc(C(F)(F)F)c2)CC[C@@]23CCCN2C(=O)CCC[C@@H]13,nt,5,4,0,nt,nt,
COc1cccc(Cn2cc(COC(=O)NCCc3ccccc3)nn2)c1,nt,-1,-5,-2,nt,nt,
Cc1onc(-c2ccccc2)c1C(=O)NC(=S)NNC(=O)c1ccc(O)cc1O,0,0,-2,23*,23*,3,
CC1CN(C(=S)NC(=O)c2ccco2)CC(C)O1 (stereo not given),0,0,0,22*,0,-3,
O=C(C1CCN(c2ncnc3c2sc2cccc(F)c23)CC1)N1CCN(C(=O)C2CCCO2)CC1 (stereo not given),nt,-100,-73,0,nt,nt,
